Measured values: ChEMBL document CHEMBL1157028, “Synthesis and anti-inflammatory activity of novel (substituted)benzylidene acetone oxime ether derivatives: molecular modeling study” (Eur J Med Chem, 2010)

Assays:
Rattus norvegicus [1] = assay: Antiinflammatory activity in Wistar rat assessed as inhibition of carrageenan-induced paw edema at equimolar ip dose relative […] diclofenac sodium administered 1 hr before carrageenan challenge measured after 3 hrs relative to control; format: functional
How it was run: (§1)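 Wistar rats (100–120 g), 5 per group, were dosed ip either at equimolar […] or at three graded doses to derive ED50. Vehicle-only rats served as controls. After 1 h, 0.05 mL 1% carrageenin in saline (made 24 h earlier) was injected subplantar into the right hind paw and saline into the left. At 3 h, rats were killed and both paws cut and weighed. Right-over-left % weight increase gave % oedema reduction versus control.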

Mus musculus [2] = assay: Analgesic activity in Swiss albino mouse assessed as inhibition of acetic acid-induced writhing at 100 mg/kg, po administered 2 hrs before acetic acid challenge measured after 20 mins relative to control; format: functional
How it was run: (§2)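 Swiss albino mice of either sex (20–25 g), in groups of 6, were housed at 22 ± 2 °C on a 12 h light/dark cycle. Drug was given orally and vehicle alone to negative controls. After 2 h, 0.2 mL 3% acetic acid was injected ip. Writhes were counted over 20 min, and % reduction in writhe number versus the control group was calculated.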

Rattus norvegicus [3] = assay: Antiinflammatory activity in Wistar rat assessed as inhibition of carrageenan-induced paw edema at 30 mg/kg, ip administered 1 hr before carrageenan challenge measured after 3 hrs relative to control; format: functional; conditions: route intraperitoneal; how it was run: as §1
Rattus norvegicus [4] = assay: Antiinflammatory activity in Wistar rat assessed as inhibition of carrageenan-induced paw edema at 75 mg/kg, ip administered 1 hr before carrageenan challenge measured after 3 hrs relative to control; format: functional; conditions: route intraperitoneal; how it was run: as §1
Rattus norvegicus [5] = assay: Antiinflammatory activity in ip dosed Wistar rat assessed as inhibition of carrageenan-induced paw edema administered 1 hr before carrageenan challenge measured after 3 hrs relative to control; format: functional; how it was run: as §1
Rattus norvegicus [6] = assay: Gastrointestinal toxicity in Wistar rat assessed as length of elongated ulcer at equimolar po dose relative […] diclofenac sodium qd for 5 days measured after 10 hrs last post dose; format: organism-based; conditions: in vivo
How it was run: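 Rats, 5 per group, were given oral equimolar doses ([…]) daily for 5 days. They were killed by ether overdose 10 h after the last dose. Stomachs were rinsed with saline, opened along the greater curvature and examined under a ×10 hand lens. Ulcer number and summed ulcer length were recorded per animal, and the mean was taken as ulcer index.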

[7] = Therapeutic index, ED50 for antiinflammatory activity to LD50 for acute toxicity in Wistar rat; conditions: read-out: TI
[8] = Acute toxicity in ip dosed Wistar rat assessed as mortality after 24 hrs; format: organism-based; conditions: in vivo
Mus musculus [9] = assay: Analgesic activity in Swiss albino mouse assessed as inhibition of acetic acid-induced writhing at 37 mg/kg, po administered 2 hrs before acetic acid challenge measured after 20 mins relative to control; format: functional; how it was run: as §2
Rattus norvegicus [10] = assay: Antiinflammatory activity in Wistar rat assessed as inhibition of carrageenan-induced paw edema at 37 mg/kg, ip administered 1 hr before carrageenan challenge measured after 3 hrs relative to control; format: functional; conditions: route intraperitoneal; how it was run: as §1
Rattus norvegicus [11] = assay: Antiinflammatory activity in Wistar rat assessed as inhibition of carrageenan-induced paw edema at 50 mg/kg, ip administered 1 hr before carrageenan challenge measured after 3 hrs relative to control; format: functional; conditions: route intraperitoneal; how it was run: as §1
Rattus norvegicus [12] = assay: Antiinflammatory activity in Wistar rat assessed as inhibition of carrageenan-induced paw edema at […], ip administered 1 hr before carrageenan challenge measured after 3 hrs relative to control; format: functional; how it was run: as §1
Mus musculus [13] = assay: Analgesic activity in Swiss albino mouse assessed as inhibition of acetic acid-induced writhing at 50 mg/kg, po administered 2 hrs before acetic acid challenge measured after 20 mins relative to control; format: functional; how it was run: as §2
Rattus norvegicus [14] = assay: Antiinflammatory activity in Wistar rat assessed as inhibition of carrageenan-induced paw edema at 45 mg/kg, ip administered 1 hr before carrageenan challenge measured after 3 hrs relative to control; format: functional; conditions: route intraperitoneal; how it was run: as §1
Mus musculus [15] = assay: Analgesic activity in Swiss albino mouse assessed as inhibition of acetic acid-induced writhing at 45 mg/kg, po administered 2 hrs before acetic acid challenge measured after 20 mins relative to control; format: functional; how it was run: as §2

Row | SMILES | inhibition (INH) (Rattus norvegicus [1]) | further results
1 | COc1ccc(/C=C/C(C)=N/OCC(=O)O)cc1 | 7.35% | –
2 | COc1ccc(/C=C/C(C)=N/OCC(=O)NN)cc1 | 24.44% | –
3 | CC(/C=C/c1ccccc1)=N\OCC(N)=O | 49.71% | –
4 | CC(/C=C/c1ccccc1)=N\OCC(=O)NC(C)C | 30.93% | –
5 | CC(/C=C/c1ccc(Cl)cc1)=N\OCC(=O)O | 50.57% | –
6 | COc1ccc(/C=C/C(C)=N/OCC(=O)Nc2ccc(OC)cc2)cc1 | 37.25% | –
7 | COc1ccc(/C=C/C(C)=N/OCC(=O)NC(C)C)cc1 | 41.68% | –
8 | COc1ccc(/C=C/C(C)=N/OC(C)C(=O)NC(C)C)cc1 (centres undefined) | 27.53% | –
9 | CC(/C=C/c1ccc(Cl)cc1)=N\OCC(N)=O | 50.77% | –
10 | CCOC(=O)C(C)O/N=C(C)/C=C/c1ccc(Cl)cc1 (centres undefined) | 44.52% | –
11 | CC(/C=C/c1ccc(Cl)cc1)=N\OC(C)C(=O)NC(C)C (centres undefined) | 42.84% | –
12 | COc1ccc(/C=C/C(C)=N/OCC(N)=O)cc1 | 38.21% | –
13 | CCOC(=O)CO/N=C(C)/C=C/c1ccc(Cl)cc1 | 26.23% | –
14 | CCOC(=O)C(C)O/N=C(C)/C=C/c1ccc(OC)cc1 (centres undefined) | 21.66% | –
15 | CC(/C=C/c1ccc(Cl)cc1)=N\OCC(=O)NN | 21.76% | –
16 | COc1ccc(/C=C/C(C)=N/OC(C)C(=O)O)cc1 (centres undefined) | 45.38% | –
17 | COc1ccc(/C=C/C(C)=N/OC(C)C(=O)NN)cc1 (centres undefined) | 38.76% | –
18 | COc1ccc(NC(=O)CO/N=C(C)/C=C/c2ccc(Cl)cc2)cc1 | 48.16% | –
19 | CC(/C=C/c1ccccc1)=N\OC(C)C(N)=O (centres undefined) | 63.23% | inhibition in vivo at 100 mg/kg (Mus musculus [2]): 82.5%; inhibition in vivo at 30 mg/kg (Rattus norvegicus [3]): 37.7%; inhibition in vivo at 75 mg/kg (Rattus norvegicus [4]): 69.1%; ED50 (Rattus norvegicus [5]): 34.3 mg/kg; Activity (Rattus norvegicus [6]): 0.3 mm; selectivity ratio [7]: 20.1; LD50 at 24 h [8]: 745 mg/kg; inhibition in vivo at 37 mg/kg (Mus musculus [9]): 53.6%; inhibition in vivo at 37 mg/kg (Rattus norvegicus [10]): 63.2%
20 | CCOC(=O)CO/N=C(C)/C=C/c1ccccc1 | 29.76% | –

Row | SMILES | inhibition (INH) (Rattus norvegicus [1]) | further results
21 | CCOC(=O)C(C)O/N=C(C)/C=C/c1ccccc1 (centres undefined) | 33.2% | –
22 | O=C([O-])Cc1ccccc1Nc1c(Cl)cccc1Cl.[Na+] [DICLOFENAC SODIUM] | – | inhibition in vivo at 30 mg/kg (Rattus norvegicus [3]): 46%; inhibition in vivo at 75 mg/kg (Rattus norvegicus [4]): 80.2%; ED50 (Rattus norvegicus [5]): 30.6 mg/kg; inhibition in vivo at 50 mg/kg (Rattus norvegicus [11]): 72.1%; Activity (Rattus norvegicus [6]): 7.9 mm; inhibition (INH) (Rattus norvegicus [12]): 72.13%; inhibition in vivo at 50 mg/kg (Mus musculus [13]): 71.1%
23 | CC(/C=C/c1ccc(Cl)cc1)=N\OC(C)C(=O)O (centres undefined) | 66.7% | inhibition in vivo at 100 mg/kg (Mus musculus [2]): 39.1%; inhibition in vivo at 30 mg/kg (Rattus norvegicus [3]): 45.1%; inhibition in vivo at 75 mg/kg (Rattus norvegicus [4]): 75.2%; ED50 (Rattus norvegicus [5]): 29.9 mg/kg; Activity (Rattus norvegicus [6]): 8.1 mm; selectivity ratio [7]: 24.9; inhibition in vivo at 45 mg/kg (Rattus norvegicus [14]): 66.7%; inhibition in vivo at 45 mg/kg (Mus musculus [15]): 20.3%; LD50 at 24 h [8]: 745 mg/kg
24 | CC(/C=C/c1ccccc1)=N\OC(C)C(=O)NN (centres undefined) | 56.27% | –
25 | CC(/C=C/c1ccc(Cl)cc1)=N\OCC(=O)Nc1ccccc1 | 29.45% | –
26 | CC(/C=C/c1ccccc1)=N\OCC(=O)Nc1ccccc1 | 35.43% | –
27 | COc1ccc(/C=C/C(C)=N/OC(C)C(N)=O)cc1 (centres undefined) | 58.53% | –
28 | CC(/C=C/c1ccc(Cl)cc1)=N\OC(C)C(N)=O (centres undefined) | 57.54% | –
29 | CC(/C=C/c1ccccc1)=N\OCC(=O)O | 45.62% | –
30 | CC(/C=C/c1ccccc1)=N\OCC(=O)Nc1ccc(Cl)cc1 | 28.66% | –
31 | CC(/C=C/c1ccc(Cl)cc1)=N\OCC(=O)NC(C)C | 28.49% | –
32 | CC(/C=C/c1ccc(Cl)cc1)=N\OCC(=O)Nc1ccc(Cl)cc1 | 40.89% | –
33 | CC(/C=C/c1ccc(Cl)cc1)=N\OC(C)C(=O)NN (centres undefined) | 43.49% | –
34 | CCOC(=O)CO/N=C(C)/C=C/c1ccc(OC)cc1 | 22.14% | –
35 | COc1ccc(/C=C/C(C)=N/OCC(=O)Nc2ccc(Cl)cc2)cc1 | 43.32% | –
36 | COc1ccc(NC(=O)CO/N=C(C)/C=C/c2ccccc2)cc1 | 49.64% | –
37 | CC(/C=C/c1ccccc1)=N\OC(C)C(=O)NC(C)C (centres undefined) | 37.38% | –
38 | CC(/C=C/c1ccccc1)=N\OC(C)C(=O)O (centres undefined) | 40.85% | –
39 | CC(/C=C/c1ccccc1)=N\OCC(=O)NN | 29.01% | –
40 | COc1ccc(/C=C/C(C)=N/OCC(=O)Nc2ccccc2)cc1 | 42.91% | –
